For data set [1], the system named is Mycolicibacterium aurum. The data set is described as follows: Inhibition of type II fatty acid biosynthesis pathway in Mycobacterium aurum at 25 uM after 12 hrs by lacZ reporter assay relative to untreated control. The format is functional. The method, boiled down:
(§1)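 Recombinant M. aurum lacZ reporter strains (kasA promoter or hsp60 promoter) grown in Sauton's medium with kanamycin at 37 °C to 0.5 OD600, diluted to 0.04–0.05 OD, equilibrated 2 h, then treated 12 h at 37 °C (10, 25, 50, 75 µM). Cells sonicated in PBS pH 7.2 and protein normalized by Bradford. β-gal measured with ONPG (4 mg/ml), 30 min at 37 °C, stopped with Na2CO3, OD 410 nm. Triplicates, relative to untreated control.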
For orientation: A reporter such as luciferase makes a cellular process visible.

In data set [2] the test system is Mycolicibacterium aurum. The data set is described as follows: Inhibition of type II fatty acid biosynthesis pathway in Mycobacterium aurum at 50 uM after 12 hrs by lacZ reporter assay relative to untreated control. The class given is functional. The gist of the method: as §1
A short description of data set [3]: Cytotoxicity against african green monkey Vero cells after 72 hrs. The format is cell-based. As to conditions: chlorocebus sabaeus. The method, boiled down:
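Vero (C1008 monkey kidney) cells grown in MEM + 15% FBS, 5% CO2, 37 °C. Trypsinized cells at 1 × 10^5 cells/ml seeded and allowed to adhere overnight, then exposed to serial compound dilutions for 72 h. Resazurin added and fluorescence read after 4 h.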

A short description of data set [4]: Selectivity index, ratio of CC50 for african green monkey (Cercopithecus aethiops) Vero cells to IC50 for Plasmodium falciparum 3D7. The format is functional. The method, boiled down:
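Ratio of Vero CC50 (resazurin fluorescence after 72 h exposure) to P. falciparum 3D7 IC50 (radiolabelled hypoxanthine uptake; 24 h compound exposure, then 48 h with label).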

Data set [5] deals with Plasmodium falciparum. The data set can be described thus: Antimalarial activity against Plasmodium falciparum 3D7 assessed as maturation of schizonts after 24 to 32 hrs by microdilution method. The class given is functional. The method, boiled down:
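P. falciparum 3D7 (chloroquine sensitive); twofold serial dilutions in complete RPMI 1640 from 10 mg/ml DMSO stocks, parasitized RBCs added (final hematocrit 3–4%, 1.0–2.0% parasitaemia, >95% rings). Incubated 24–32 h at 37 °C with 5% CO2. Thin smears stained with 15% Giemsa; schizont maturation scored against controls to give MIC.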
A general note: In broth dilution the organism is exposed to a series of concentrations in liquid medium.

For data set [6], the system named is Plasmodium falciparum. The data set is described as follows: Antimalarial activity against Plasmodium falciparum 3D7 assessed as radiolabeled hypoxanthine uptake after 48 hrs by scintillation counting. The class given is functional, organism-based. The conditions noted are these: 3D7, 48 h. The method, boiled down: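 Chloroquine-sensitive P. falciparum 3D7 asynchronous culture at 0.5% parasitaemia and 1.5% hematocrit, exposed to compounds for 24 h at 37 °C in CO2. Radiolabelled hypoxanthine (0.5 µCi/well) then added and incubation continued 48 h. Cells harvested onto filter paper, and radioactivity counted by scintillation β-counter. IC50 derived from hypoxanthine uptake.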

Data set [7] relates to Mycobacterium tuberculosis. The data set can be described thus: Antimicrobial activity against Mycobacterium tuberculosis H37Rv after 30 days by agar microdilution method. The class given is functional. The gist of the method:
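Twofold dilutions of compound in DMSO incorporated into Middlebrook 7H10 medium with OADC supplement in slanted tubes, preincubated 37 °C for 24 h, then streaked with H37Rv harvested from L-J medium into 0.85% saline with 0.05% Tween-80 (5 × 10^5 bacilli per tube). Incubated at 37 °C; MIC = lowest concentration giving complete inhibition of colonies versus drug-free control.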

Here are results for 14 molecules from ChEMBL document CHEMBL1287740, “Synthesis and bio-evaluation of alkylaminoaryl phenyl cyclopropyl methanones as antitubercular and antimalarial agents” (Bioorg Med Chem, 2010).

Converted amounts (≈) assume the structure as drawn. The source made the active and inactive calls. The calls are words filed in the database; no cut-off is given here. Bounds are passed on as bounds.

In turn, `O=C(c1ccc(N2CCOCC2)cc1)C1CC1c1ccc(Cl)cc1` (stereo not drawn) had an inhibition at 25 µM in the data set on Mycolicibacterium aurum [1] of 29.8%. This molecule also yielded an inhibition at 50 µM in the data set on Mycolicibacterium aurum [2] of 3.81%. This molecule also showed a CC50 at 72 h in data set [3] of 453 µg/mL (≈ 1320 µM). Besides, the “Ratio CC50/IC50” value in data set [4] was determined as 149.92. Moreover, the MIC in the data set with Plasmodium falciparum [5] was 10 µg/mL (≈ 29.3 µM); in data set [7], over 12.5 µg/mL. Also, in the data set with Plasmodium falciparum [6], the IC50 came to 3.02 µg/mL (≈ 8.83 µM).
Molecule `O=C(/C=C/c1ccc(Cl)cc1)c1ccc(NCc2ccco2)cc1` registered a CC50 at 72 h in data set [3] of 404 µg/mL (≈ 1200 µM). In data set [4], the “Ratio CC50/IC50” value is reported as 531.62. In addition, the values for the MIC (with Plasmodium falciparum [5]; in data set [7]) were 10 µg/mL (≈ 29.6 µM) and 12.5 µg/mL (≈ 37 µM), respectively. In the data set on Plasmodium falciparum [6], the IC50 worked out at 0.76 µg/mL (≈ 2.25 µM).
Take `CCCCCCCCCCCCCCCCNc1ccc(C(=O)C2CC2c2ccc(Cl)cc2)cc1` (stereo not drawn): the inhibition at 25 µM in the data set with Mycolicibacterium aurum [1] stood at 36%. In addition, testing at 50 µM in the data set with Mycolicibacterium aurum [2] gave an inhibition of 36.7%. This molecule also displayed a CC50 at 72 h in data set [3] of 410 µg/mL (≈ 826 µM). The “Ratio CC50/IC50” value in data set [4] turned out to be 89.68. Also, the MIC was 50 µg/mL (≈ 101 µM) in the data set on Plasmodium falciparum [5] and “Insoluble” in data set [7]. For the same molecule, the IC50 with Plasmodium falciparum [6] was determined as 4.57 µg/mL (≈ 9.21 µM).
`CCCCCCCCNc1ccc(C(=O)C2CC2c2ccc(Cl)cc2)cc1` (stereo not drawn) showed an inhibition at 25 µM in the data set on Mycolicibacterium aurum [1] of 30.2%. Moreover, in the data set with Mycolicibacterium aurum [2], the inhibition at 50 µM stood at 23.9%. The same molecule had a CC50 at 72 h in data set [3] of 214 µg/mL (≈ 558 µM). Besides, in data set [4], the “Ratio CC50/IC50” value turned out to be 100.53. Also, the MIC was 10 µg/mL (≈ 26 µM) with Plasmodium falciparum [5] and over 12.5 µg/mL in data set [7]. Also, in the data set on Plasmodium falciparum [6], the IC50 was found to be 2.13 µg/mL (≈ 5.55 µM).
In turn, `CCCCNc1ccc(C(=O)C2CC2c2ccc(Cl)cc2)cc1` (stereo not drawn) came in with an inhibition at 25 µM with Mycolicibacterium aurum [1] of 39.5%. In the data set with Mycolicibacterium aurum [2], this molecule registered an inhibition at 50 µM of 60.9%. It took 316 µg/mL (≈ 965 µM) to reach half-maximal cytotoxicity in data set [3] (CC50 at 72 h). In addition, the “Ratio CC50/IC50” value in data set [4] was found to be 958.69. The results for the MIC (in the data set with Plasmodium falciparum [5]; in data set [7]) were 0.6 µg/mL (≈ 1.83 µM) and 12.5 µg/mL (≈ 38.1 µM), respectively. In addition, the IC50 with Plasmodium falciparum [6] was found to be 0.33 µg/mL (≈ 1.01 µM).
Molecule `CCCCCCCCCCCCNc1ccc(C(=O)C2CC2c2ccc(Cl)cc2)cc1` (stereo not drawn) yielded an inhibition at 25 µM with Mycolicibacterium aurum [1] of 27%. The same molecule gave an inhibition at 50 µM with Mycolicibacterium aurum [2] of 32.7%. Moreover, in data set [3], the midpoint of cytotoxicity, the CC50 at 72 h, lay at 386 µg/mL (≈ 876 µM). Also, the “Ratio CC50/IC50” value in data set [4] is 37.08. Further, the figures for the MIC (with Plasmodium falciparum [5]; in data set [7]) were over 50 µg/mL and “Insoluble”, respectively. The IC50 in the data set on Plasmodium falciparum [6] was found to be 10.4 µg/mL (≈ 23.6 µM).
In data set [3], `COc1ccc(C2CC2C(=O)c2ccc(N3CCN(C)CC3)cc2)cc1OC` (stereo not drawn) showed a CC50 at 72 h of 77.8 µg/mL (≈ 205 µM). Besides, the “Ratio CC50/IC50” value in data set [4] amounted to 37.23. Also, the MIC in the data set with Plasmodium falciparum [5] is 50 µg/mL (≈ 131 µM); in data set [7], over 12.5 µg/mL. The IC50 in the data set with Plasmodium falciparum [6] worked out at 2.09 µg/mL (≈ 5.49 µM).
Molecule `O=C(c1ccc(N2CCCC2)cc1)C1CC1c1ccc(Cl)cc1` (stereo not drawn) showed a CC50 at 72 h in data set [3] of 431 µg/mL (≈ 1320 µM). The “Ratio CC50/IC50” value in data set [4] came out at 44.26. In addition, the results for the MIC (in the data set on Plasmodium falciparum [5]; in data set [7]) were over 50 µg/mL and 12.5 µg/mL (≈ 38.4 µM), respectively. The IC50 in the data set on Plasmodium falciparum [6] amounted to 9.75 µg/mL (≈ 29.9 µM).
`CCN(CC)CCCC(C)Nc1ccnc2cc(Cl)ccc12` (stereo not drawn) [CHLOROQUINE]: the MIC in the data set on Plasmodium falciparum [5] is 0.05 µg/mL (≈ 0.156 µM).
As to `O=C(c1ccc(N2CCCCC2)cc1)C1CC1c1ccc(Cl)cc1` (stereo not drawn), in data set [3], the midpoint of cytotoxicity, the CC50 at 72 h, lay at 284 µg/mL (≈ 836 µM). Besides, the “Ratio CC50/IC50” value in data set [4] turned out to be 46.99. Besides, the figures for the MIC (in the data set on Plasmodium falciparum [5]; in data set [7]) were 10 µg/mL (≈ 29.4 µM) and over 12.5 µg/mL, respectively. For the same molecule, the IC50 with Plasmodium falciparum [6] was 6.05 µg/mL (≈ 17.8 µM).
In the data set on Mycolicibacterium aurum [1], `CN1CCN(c2ccc(C(=O)/C=C/c3ccc(Cl)cc3)cc2)CC1` came in with an inhibition at 25 µM of 13.6%. This molecule registered an inhibition at 50 µM in the data set on Mycolicibacterium aurum [2] of 14.7%. Moreover, it took 102 µg/mL (≈ 301 µM) to reach half-maximal cytotoxicity in data set [3] (CC50 at 72 h). Further, the “Ratio CC50/IC50” value in data set [4] is 8.69. Moreover, the MIC in the data set with Plasmodium falciparum [5] stood at 50 µg/mL (≈ 147 µM); in data set [7], 3.12 µg/mL (≈ 9.15 µM). For the same molecule, the half-inhibitory concentration (IC50) in the data set with Plasmodium falciparum [6] turned out to be 11.8 µg/mL (≈ 34.6 µM).
Take `CN1CCN(c2ccc(C(=O)C3CC3c3ccc(Cl)cc3)cc2)CC1` (stereo not drawn): the inhibition entry with Mycolicibacterium aurum [1] was “inactive”. Besides, in the data set with Mycolicibacterium aurum [2], testing at 50 µM gave an inhibition of 0.17%. In data set [3], this molecule returned a CC50 at 72 h of 82.1 µg/mL (≈ 231 µM). The “Ratio CC50/IC50” value in data set [4] amounted to 151.96. Also, the MIC was 10 µg/mL (≈ 28.2 µM) in the data set on Plasmodium falciparum [5] and 6.25 µg/mL (≈ 17.6 µM) in data set [7]. Also, the concentration for half-maximal inhibition (IC50) in the data set on Plasmodium falciparum [6] worked out at 0.54 µg/mL (≈ 1.52 µM).
Consider `CN(C)c1ccc(C(=O)C2CC2c2ccc(Cl)cc2)cc1` (stereo not drawn), for which the CC50 at 72 h in data set [3] is 344 µg/mL (≈ 1150 µM). Moreover, the “Ratio CC50/IC50” value in data set [4] is reported as 240.4. Moreover, the MIC was 10 µg/mL (≈ 33.4 µM) in the data set with Plasmodium falciparum [5] and “Insoluble” in data set [7]. The IC50 in the data set with Plasmodium falciparum [6] is 1.43 µg/mL (≈ 4.77 µM).
In turn, `CC(C)CCCC(C)Nc1ccc(C(=O)C2CC2c2ccc(Cl)cc2)cc1` (stereo not drawn) returned an inhibition at 25 µM with Mycolicibacterium aurum [1] of 17.5%. In the data set with Mycolicibacterium aurum [2], this molecule had an inhibition at 50 µM of 27.4%. In addition, the MIC in data set [7] is over 12.5 µg/mL.

The term inhibition denotes the percentage by which the read-out fell short of the control. As usually defined, the CC50 is the concentration giving 50% cytotoxicity. The term MIC denotes the least concentration at which growth counts as inhibited. Broadly, the IC50 is the concentration that inhibits the measured activity by half.
